5HT1a antag = antagonists of human 5-HT1a serotonin receptor; P08908; CHO 5-HT1a Ga15 NFAT-bla reporter, antagonist mode; inhibition, % at 10 µM; 62,000 tested, 0.68% active; AID 612;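 active = inhibition above the mean of all tested compounds plus 3 SD, cut at about 43% in these data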;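 note: receptor stimulated by 5-CT agonist at 100 nM near EC80; beta-lactamase reporter measured by ratiometric fluorescence of a cleavable substrate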
Target sequence (P08908 whole entry, looked up): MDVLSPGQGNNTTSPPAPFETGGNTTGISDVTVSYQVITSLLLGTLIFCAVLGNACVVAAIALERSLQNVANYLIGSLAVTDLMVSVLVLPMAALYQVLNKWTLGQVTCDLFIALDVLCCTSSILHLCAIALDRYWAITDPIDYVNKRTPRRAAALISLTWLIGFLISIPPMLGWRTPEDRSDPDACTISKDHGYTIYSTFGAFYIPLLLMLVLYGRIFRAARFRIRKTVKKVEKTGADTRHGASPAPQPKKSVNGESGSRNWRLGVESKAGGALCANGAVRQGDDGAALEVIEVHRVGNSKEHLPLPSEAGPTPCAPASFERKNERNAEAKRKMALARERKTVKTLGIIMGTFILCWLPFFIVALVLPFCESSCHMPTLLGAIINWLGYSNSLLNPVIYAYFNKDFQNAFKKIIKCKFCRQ
HEK293 NFkB inh = inhibitors of the PMA/ionomycin-induced NF-kB reporter in HEK293 cells | 62,000 tested, 0.21% active | HEK-293 NF-kB luciferase reporter, luminescence | inhibition, % at 3 µM;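 active = inhibition above the mean of all tested compounds plus 3 SD, cut at about 40% in these data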;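 note: 0% = stimulated DMSO wells and 100% = 10 µM reference inhibitor 5653914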
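System: NF-kB luciferase reporter HEK-293 cells | Replication: Single test | Control set: DMSO vs reference inhibitor | Evaluation: % inhibition | Schedule: 1 h pretreatment, 16 h stimulation, 37 °C | Probe or stimulus: PMA with ionomycin | Compound dosing: One dose, 3 µM | Detection: Luciferase luminescence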
Jurkat viability = reduces viability or proliferation of Jurkat cells | 56,000 tested, 1.2% active | inhibition, % at 4 µM | Jurkat E6.1 viability, ATP luminescence, 48 h;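 active = inhibition above the mean inhibition of all tested compounds plus 3 SD, cut at about 28% in these data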
5HT1E ag = activates the human 5-HT1E serotonin receptor; activation, % at 6 µM; AID 574; CHO 5-HT1E Ga15 NFAT-bla reporter, FRET; 0% DMSO wells, 100% control agonist wells; 65,000 tested, 0.69% active;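 active = activation above a set limit, the screen-wide mean activation plus 3 SD, cut at about 8.5% in these data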;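 note: 100% = positive control agonist at 1 µM giving full maximal response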
HTR1E antagonist = blocks the human 5-HT1E serotonin receptor; P28566; 65,000 tested, 0.99% active; CHO 5-HT1E Ga15 NFAT-bla reporter, FRET, antagonist; inhibition, % at 6 µM;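 active = inhibition above a set limit, the mean inhibition across every tested compound plus 3 SD, cut at about 29% in these data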;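 note: signal is the 460 over 535 nm emission ratio of beta-lactamase substrate; 0% = agonist plus DMSO wells and 100% = wells without agonist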
HTR1A agonist = activates the human 5-HT1a serotonin receptor; P08908; CHO 5-HT1a Ga15 NFAT-bla reporter, FRET ratio; 0% basal, 100% maximal reference agonist; activation, % at 10 µM; 65,000 tested, 0.56% active;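 active = activation above the screen-wide mean activation plus 3 SD, cut at about 19% in these data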;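 note: 0% = DMSO wells and 100% = 5-CT at EC100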
* hit, by the source's call; . = no result given. Compounds with a hit are over-represented: about 3.3% of the library has one in this group of screens.

SMILES	5HT1a antag	HEK293 NFkB inh	Jurkat viability	5HT1E ag	HTR1E antagonist	HTR1A agonist
O=C(NCCN1CCOCC1)NC1(C(F)(F)F)Oc2ccc(Cl)cc2O1 (centres undefined)	18	16	80*	0	5	-2
CCOC(=O)N1CCC(NC(=O)c2ccc3c(c2)sc2nc(-c4cccc(OC)c4)cn23)CC1	-20	12	35*	3	8	0
CCCCn1c(CN(C)Cc2ccccc2)nc2c1c(=O)n(C)c(=O)n2C	14	11	36*	0	18	0
N#CCSc1nc2sc3c(c2c(=O)n1C1CCCCC1)CCCC3	.	.	.	13*	6	7
Cc1ccc(-c2nc(-c3ccccn3)no2)cc1	2	80*	35*	0	3	3
Cc1oc(-c2ccc(Cl)cc2)nc1CN1CCCC(C(=O)N2CCN(C(=O)c3ccco3)CC2)C1 (centres undefined)	-2	38	62*	0	-8	1
CCOc1ccc(-c2nnc(-c3snc(-c4ccc(F)cc4)c3N=CN(C)C)o2)cc1	4	19	5	0	-3	1
N#Cc1cccc(-c2cn(S(=O)(=O)c3ccc(Cl)cc3)nc2N)c1	8	8	0	0	2	-2
Cc1cc(NCCN2CCOCC2)n2nc(C)c(-c3ccccc3)c2n1	10	10	6	0	24	-1
CC1(C)CC(=O)C(C=Nc2ccc(O)cc2)=C(O)C1	12	21	6	0	10	-5
CCOC(=O)N1CCC(NC(=O)c2ccc3c(c2)sc2nc(-c4ccccc4)cn23)CC1	-24	-11	26	2	-1	-2
CC(C)c1ccccc1NC(=O)c1cccnc1	2	12	1	0	-7	-1
COc1cccc(OC)c1-c1nn2c(-c3cc(-c4ccccc4)n[nH]3)nnc2s1	11	12	66*	1	10	-4
CCCCN(CC)CCCNC(=O)c1cc2c(=O)n(C)c3ccccc3c2n1C	-3	11	-7	17*	-2	-2
COc1ccc(Cl)cc1NS(=O)(=O)c1ccc(S(=O)(=O)N2CCCC2)cc1	10	5	3	0	6	-2
COc1cccc(C2C(C(=O)c3sc(C)nc3C)=C(O)C(=O)N2CCN(C)C)c1OC (centres undefined)	-6	4	-1	1	-4	-4
CCC(C)NC(=O)C1CCC(=O)N(c2ccc3c(c2)OCO3)C1c1ccc(OC)cc1 (centres undefined)	8	14	2	0	12	0
O=C(CCCc1nc(-c2ccc(Cl)cc2)no1)Nc1cccnc1	1	25	42*	0	6	-2
O=C(Nc1ccc(-c2nc3ncccc3o2)cc1)c1ccc(Br)o1	9	0	-3	1	62*	-2
O=C(NCc1ccc(N2CCCC2=O)cc1)Nc1ccccc1	-4	7	3	0	3	-1
O=C1CC(Sc2nnc(-c3ccccc3O)o2)C(=O)N1c1ccccc1 (centres undefined)	12	14	-4	1	3	-2
COc1cc2c(cc1NC(=O)CN1C(=O)NC3(CCc4ccccc43)C1=O)oc1ccccc12 (centres undefined)	45*	10	5	1	-14	-1
CC(C)N1CC=C2C(C#N)=C(N)C(C#N)(C#N)C(c3ccccc3)C2C1 (centres undefined)	.	.	.	4	2	26*
CC1=C(C(=O)OCCOc2ccccc2)C(c2ccc(C)o2)C2=C(CC(C)(C)CC2=O)N1 (centres undefined)	-1	6	-1	-1	5	-1
O=C(NCc1ccccc1)NC1(C(=O)N2CCN(c3ncccn3)CC2)CCCCC1	5	15	-1	0	-1	-1
SMILES	5HT1a antag	HEK293 NFkB inh	Jurkat viability	5HT1E ag	HTR1E antagonist	HTR1A agonist
COc1cc2c(cc1OC)/C(=C/C#N)NC(C)(C)C2	46*	12	6	-1	44*	-1
CN(CCCNC(=O)C1CCN(S(=O)(=O)N2CCC3(CC2)OCCO3)CC1)Cc1ccccc1	-14	9	.	0	1	1
c1ccc(C2=Nn3c(nnc3-c3cc(-c4ccccc4)n[nH]3)SC2)cc1	-14	-4	7	2	20	-2
N#CCCCSc1nnnn1-c1cccc(Cl)c1	-2	6	-8	-1	5	0
Cc1sc2ncnc(NCCCn3ccnc3)c2c1C	-24	2	5	1	-4	1
c1ccc(OCCn2cnc3ccccc32)cc1	-4	10	-6	-1	1	0
CCOc1ccc(Cl)cc1S(=O)(=O)n1cnc2ccccc21	-4	11	51*	0	4	-2
CCOC(=O)c1[nH]c2c(c1C)C(=O)CC(c1ccc(F)cc1)C2 (centres undefined)	16	40	95*	0	58*	2
Cc1ccc(S(=O)(=O)NC(=O)COc2ccccc2C(N)=O)cc1	0	17	2	0	4	-4
COc1ccc(OC)c(NS(=O)(=O)c2ccc(N3CCCC3=O)cc2)c1	.	.	.	0	48*	-5
CCOC(=O)NC1(Nc2ccc(Cl)cn2)Oc2ccccc2O1	13	18	33*	0	7	-2
CC(C)Cn1c(N)c(C(=O)COC(=O)c2ccc3c(c2)OCCO3)c(=O)n(C)c1=O	-7	24	3	0	-8	-2
CC(C)Cc1nc2oc3c(NCc4cccnc4)ncnc3c2c2c1CCC2	-2	4	4	2	35*	0
N=c1c(C(=O)NC2CCCCC2)cc2c(=O)n3ccccc3nc2n1CCN1CCOCC1	22	14	-2	0	-11	1
Cc1nc2scc(-c3ccco3)c2c(=O)n1/N=C/N(C)C	-6	18	-1	0	-13	1
CCC1CCCCN1C(=O)CSc1nnc(-c2cccs2)o1 (centres undefined)	4	-29	-2	0	2	28*
CCOC(=O)c1[nH]c(C)c(C(=O)c2cc(F)ccc2F)c1C	50*	42*	88*	0	56*	-6
COc1ccc(OC)c(NS(=O)(=O)c2ccc(SC)cc2)c1	8	12	78*	0	17	-1
COC(=O)c1[nH]c2cc(OC)c(OC)cc2c1NC(=O)CN1CCN(Cc2ccccc2)CC1	7	-9	6	0	39*	1
O=C(Cn1nnc(-c2ccc(Cl)cc2)n1)NCC1CCCCC1	3	6	-1	0	-1	-2
CCOc1ccc(NC(=O)N2CCN(c3nc4ccccc4s3)CC2)cc1	-4	26	17	17*	13	-1
COc1ccc(CCN2CC(C#N)=C3c4cc(OC)c(OC)cc4CCN3C2)cc1OC	11	6	4	2	38*	2
Cc1ccc(C)c(S(=O)(=O)Nc2ccc3scnc3c2)c1	20	8	92*	0	10	-2
CN1CCN(C(=O)CSc2nc(-c3cccs3)ccc2C#N)CC1	.	.	.	0	4	-1
CC1=Nn2c(nnc2-c2ccc(F)cc2)SC1	11	13	-8	0	-7	-1

Screening results from PubChem BioAssay.
